# From article PMC2780000 (Biochemistry, 2009)
# Where a chain is given by its changes, count along the chain named.
# Legend:
# Experiment in all cases: aerobic spectrophotometric titration of flavin absorbance
# Assay type in all cases: binding
# [1] = target: T1, Class 2 dihydroorotate dehydrogenase (DHOD) from E. coli (Escherichia coli, UniProt P0A7E1, F115L)
# T1 sequence (P0A7E1 1-336 F115L): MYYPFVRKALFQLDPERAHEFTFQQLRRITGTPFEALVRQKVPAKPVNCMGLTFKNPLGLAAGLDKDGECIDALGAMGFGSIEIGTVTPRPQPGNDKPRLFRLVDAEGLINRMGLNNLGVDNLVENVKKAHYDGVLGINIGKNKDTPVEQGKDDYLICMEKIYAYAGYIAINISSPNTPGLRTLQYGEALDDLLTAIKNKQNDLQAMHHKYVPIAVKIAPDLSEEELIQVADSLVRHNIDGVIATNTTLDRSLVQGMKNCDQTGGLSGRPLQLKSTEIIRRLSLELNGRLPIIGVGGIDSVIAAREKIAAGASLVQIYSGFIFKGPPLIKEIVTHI
# Method in brief: (§1)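 Enzymes (wild-type and mutants) expressed from the pAG-1 plasmid in E. coli SØ6645, purified, stored at −80 °C in 50% glycerol, and desalted into buffer before use. The oxidized enzyme in 0.1 M Tris-HCl, pH 8.5, 25 °C, was titrated aerobically with orotate in the same buffer. The flavin absorbance change (456→475 nm red-shift) vs orotate was fit to a binding equation using total enzyme and total ligand to give Kd.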
# [2] = target: T2, Class 2 dihydroorotate dehydrogenase (DHOD) from E. coli (Escherichia coli, UniProt P0A7E1, T178A)
# T2 sequence (P0A7E1 1-336 T178A): T1 sequence (P0A7E1 1-336 F115L) with L115F, T178A
# Method in brief: as §1
# [3] = target: T3, Class 2 dihydroorotate dehydrogenase (DHOD) from E. coli (Escherichia coli, UniProt P0A7E1, S175A)
# T3 sequence (P0A7E1 1-336 S175A): T1 sequence (P0A7E1 1-336 F115L) with L115F, S175A
# Method in brief: as §1
# [4] = target: T4, Class 2 dihydroorotate dehydrogenase (DHOD) from E. coli (Escherichia coli, UniProt P0A7E1, F115L/T178V)
# T4 sequence (P0A7E1 1-336 F115L/T178V): T1 sequence (P0A7E1 1-336 F115L) with T178V
# Method in brief: as §1
# [5] = target: T5, Class 2 dihydroorotate dehydrogenase (DHOD) from E. coli (Escherichia coli, UniProt P0A7E1, T178V)
# T5 sequence (P0A7E1 1-336 T178V): T1 sequence (P0A7E1 1-336 F115L) with L115F, T178V
# Method in brief: as §1
# [6] = target: T6, Class 2 dihydroorotate dehydrogenase (DHOD) from E. coli (Escherichia coli, UniProt P0A7E1, F115W)
# T6 sequence (P0A7E1 1-336 F115W): T1 sequence (P0A7E1 1-336 F115L) with L115W
# Method in brief: as §1
# [7] = target: T7, Class 2 dihydroorotate dehydrogenase (DHOD) from E. coli (Escherichia coli, UniProt P0A7E1, T178S)
# T7 sequence (P0A7E1 1-336 T178S): T1 sequence (P0A7E1 1-336 F115L) with L115F, T178S
# Method in brief: as §1
# [8] = target: T8, Class 2 dihydroorotate dehydrogenase (DHOD) from E. coli (Escherichia coli, UniProt P0A7E1, F115A)
# T8 sequence (P0A7E1 1-336 F115A): T1 sequence (P0A7E1 1-336 F115L) with L115A
# Method in brief: as §1
smiles,measurement,setting,value
O=C(O)c1cc(=O)[nH]c(=O)[nH]1 [orotate],Kd,[1],3.7 ± 0.3 µM
same,Kd,[2],6.1 ± 0.8 µM
same,Kd,[3],9.9 ± 0.9 µM
same,Kd,[4],4.6 ± 0.3 µM
same,Kd,[5],0.56 ± 0.04 µM
same,Kd,[6],8.1 ± 0.4 µM
same,Kd,[7],1.1 ± 0.4 µM
same,Kd,[8],3.8 ± 0.5 µM
